Assay results published in ChEMBL document CHEMBL1144581, “alpha-Amino acid derivatives as proton pump inhibitors and potent anti-ulcer agents” (2007).
Activity calls are given as the source filed them. The calls are words filed in the database; no cut-off is given here.

What was measured:
[1] = species: Rattus norvegicus; assay: Inhibition of gastric H+/K(+)-ATPase activity in Sprague-Dawley rat microsomal vesicles at 10 umol; assay type: microsomes; conditions: Stomach, Microsome
Method in brief: (§1)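 Rat gastric microsomes were prepared by density gradient and differential centrifugation. The medium held 40 mM Tris-HCl pH 7.4, 2 mM MgCl2, 10 mM KCl (water for blank) and […] vesicular protein. Compound was preincubated 30 min at 37 °C. Tris-ATP at 0.3, 1.0 or 3 mM was then added for 20 min and stopped with chilled 10% TCA. Released Pi was read at 530 nm; % inhibition vs control.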

[2] = species: Rattus norvegicus; assay: Antisecretory activity in rat pylorus ligation-induced ulcer model determined by ratio of total acidity inhibition in drug treated to untreated control; assay type: functional
Method in brief: (§2)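 Sprague Dawley rats (130-150 g) fasted 24 h with water ad libitum; pylorus ligated through a midline incision under ether anesthesia. Dosing oral, 1 h before ligation. Gastric juice free and total acidity titrated against 0.01 N NaOH, with Topfer's reagent and phenolphthalein as indicators. Values expressed as ratio of percent inhibition, treated vs control group.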

[3] = species: Rattus norvegicus; assay: Antisecretory activity in rat pylorus ligation-induced ulcer model determined by ratio of free acidity inhibition in drug treated to untreated control; assay type: functional; method in brief: as §2
[4] = species: Rattus norvegicus; assay: Inhibition of gastric proton pump activity of gastric H(+)/K(+) ATPase in Sprague-Dawley rat microsomal vesicles after washing at 10 uM; assay type: microsomes; conditions: Stomach, Microsome
[5] = species: Rattus norvegicus; assay: Inhibition of gastric H+/K(+)-ATPase activity in Sprague-Dawley rat microsomal vesicles at 10 uM in presence of 0.3 mM of ATP; assay type: microsomes; conditions: Stomach, Microsome; method in brief: as §1
[6] = species: Rattus norvegicus; assay: Inhibition of p-NPPase in Sprague-Dawley rat microsomal vesicles at 3 uM in presence of 1.0 mM of p-NPP; assay type: microsomes; conditions: Microsome
Method in brief: (§3)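 Rat gastric microsomes were assayed in 10 mM PIPES/Tris pH 7.0 with 5 mM KCl. Compound was preincubated 30 min at 37 °C. p-NPP at 1.0, 3.0 or 5.0 mM was added and incubated 20 min at 37 °C, then stopped with 0.5 N NaOH. p-Nitrophenol release was read at 410 nm; % inhibition vs control.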

[7] = species: Rattus norvegicus; assay: Inhibition of p-NPPase in Sprague-Dawley rat microsomal vesicles at 30 uM in presence of 5.0 mM of p-NPP; assay type: microsomes; conditions: Microsome; method in brief: as §3
[8] = species: Rattus norvegicus; assay: Inhibition of gastric H+/K(+)-ATPase activity in Sprague-Dawley rat microsomal vesicles at 3 uM in presence of 0.3 mM of ATP; assay type: microsomes; conditions: Stomach, Microsome; method in brief: as §1
[9] = species: Rattus norvegicus; assay: Inhibition of gastric proton pump activity of gastric H(+)/K(+) ATPase in Sprague-Dawley rat microsomal vesicles before washing at 10 uM; assay type: microsomes; conditions: Stomach, Microsome
[10] = test system: Rattus norvegicus; assay: Antisecretory activity in rat pylorus ligation-induced ulcer model assessed as inhibition of total acidity of gastric juice at 20 mg/kg; assay type: functional, organism-based; design: dose 20 mg/kg; method in brief: as §2
[11] = species: Rattus norvegicus; assay: Inhibition of p-NPPase in Sprague-Dawley rat microsomal vesicles at 100 uM in presence of 5.0 mM of p-NPP; assay type: microsomes; conditions: Microsome; method in brief: as §3
[12] = species: Rattus norvegicus; assay: Inhibition of gastric H+/K(+)-ATPase activity in Sprague-Dawley rat microsomal vesicles at 10 uM in presence of 1.0 mM of ATP; assay type: microsomes; conditions: Stomach, Microsome; method in brief: as §1
[13] = species: Rattus norvegicus; assay: Inhibition of p-NPPase in Sprague-Dawley rat microsomal vesicles at 3 uM in presence of 3.0 mM of p-NPP; assay type: microsomes; conditions: Microsome; method in brief: as §3
[14] = species: Rattus norvegicus; assay: Inhibition of p-NPPase in Sprague-Dawley rat microsomal vesicles at 30 uM in presence of 1.0 mM of p-NPP; assay type: microsomes; conditions: Microsome; method in brief: as §3
[15] = species: Rattus norvegicus; assay: Inhibition of gastric H+/K(+)-ATPase activity in Sprague-Dawley rat microsomal vesicles at 30 uM in presence of 1.0 mM of ATP; assay type: microsomes; conditions: Stomach, Microsome; method in brief: as §1
[16] = species: Rattus norvegicus; assay: Inhibition of p-NPPase in Sprague-Dawley rat microsomal vesicles at 10 uM in presence of 1.0 mM of p-NPP; assay type: microsomes; conditions: Microsome; method in brief: as §3
[17] = species: Rattus norvegicus; assay: Inhibition of gastric H+/K(+)-ATPase activity in Sprague-Dawley rat microsomal vesicles at 30 uM in presence of 3.0 mM of ATP; assay type: microsomes; conditions: Stomach, Microsome; method in brief: as §1
[18] = species: Rattus norvegicus; assay: Inhibition of gastric H+/K(+)-ATPase activity in Sprague-Dawley rat microsomal vesicles at 10 uM in presence of 3.0 mM of ATP; assay type: microsomes; conditions: Stomach, Microsome; method in brief: as §1
[19] = species: Rattus norvegicus; assay: Inhibition of gastric H+/K(+)-ATPase activity in Sprague-Dawley rat microsomal vesicles at 30 uM in presence of 0.3 mM of ATP; assay type: microsomes; conditions: Stomach, Microsome; method in brief: as §1
[20] = species: Rattus norvegicus; assay: Inhibition of p-NPPase in Sprague-Dawley rat microsomal vesicles at 10 uM in presence of 3.0 mM of p-NPP; assay type: microsomes; conditions: Microsome; method in brief: as §3
[21] = species: Rattus norvegicus; assay: Inhibition of gastric H+/K(+)-ATPase activity in Sprague-Dawley rat microsomal vesicles at 3 uM in presence of 3.0 mM of ATP; assay type: microsomes; conditions: Stomach, Microsome; method in brief: as §1
[22] = species: Rattus norvegicus; assay: Inhibition of p-NPPase in Sprague-Dawley rat microsomal vesicles at 10 uM in presence of 5.0 mM of p-NPP; assay type: microsomes; conditions: Microsome; method in brief: as §3
[23] = species: Rattus norvegicus; assay: Inhibition of gastric H+/K(+)-ATPase activity in Sprague-Dawley rat microsomal vesicles at 3 uM in presence of 1.0 mM of ATP; assay type: microsomes; conditions: Stomach, Microsome; method in brief: as §1
[24] = species: Rattus norvegicus; assay: Inhibition of p-NPPase in Sprague-Dawley rat microsomal vesicles at 30 uM in presence of 3.0 mM of p-NPP; assay type: microsomes; conditions: Microsome; method in brief: as §3
[25] = test system: Rattus norvegicus; assay: Antisecretory activity in rat pylorus ligation-induced ulcer model assessed as inhibition of free acidity of gastric juice at 10 mg/kg; assay type: functional, organism-based; design: dose 10 mg/kg; method in brief: as §2

Question: Which results are given for COC(=O)[C@@H]1CCC(=O)N1Cc1ccc(Cl)cc1?
Answer: inhibition [1]: 46%; Activity [2]: 1.01; Activity [3]: 0.67

Question: Which inhibition [1] does the source give for Cc1ccc(CN2C(=O)CC[C@H]2C(=O)OC(C)(C)C)cc1 here?
Answer: 79%

Question: And the Activity [2]?
Answer: 0.52

Question: What about the Activity [3] of the same molecule?
Answer: 0.48

Question: What does the source list for CC(C)(C)[C@H]1OC(=O)[C@@H]2CCC(=O)N21?
Answer: inhibition [1]: 92%; Activity [2]: 0.49; Activity [3]: 0.61

Question: Which inhibition [1] does the source give for CC(C)(C)OC(=O)[C@@H]1CCC(=O)N1Cc1ccccc1Cl here?
Answer: 88%

Question: And the Activity [2]?
Answer: 0.27

Question: And the Activity [3]?
Answer: 0.17

Question: For COc1ccc2[nH]c([S+]([O-])Cc3ncc(C)c(OC)c3C)nc2c1 (centres undefined), which inhibition [4] is on record?
Answer: 90%

Question: And the inhibition [5]?
Answer: 56%

Question: And the inhibition [6]?
Answer: 28%

Question: And the inhibition [7]?
Answer: 79%

Question: And the inhibition [8]?
Answer: 38%

Question: What about the inhibition [9] of the same molecule?
Answer: 60%

Question: What about the Activity [10] of the same molecule?
Answer: Active

Question: And the inhibition [11]?
Answer: 96%

Question: What about the inhibition [12] of the same molecule?
Answer: 51%

Question: And the inhibition [13]?
Answer: 28%

Question: And the inhibition [14]?
Answer: 77%

Question: What about the inhibition [15] of the same molecule?
Answer: 71%

Question: And the inhibition [16]?
Answer: 54%

Question: And the inhibition [17]?
Answer: 76%

Question: What about the inhibition [18] of the same molecule?
Answer: 53%

Question: And the inhibition [19]?
Answer: 75%

Question: And the inhibition [20]?
Answer: 52%

Question: And the inhibition [21]?
Answer: 34%

Question: And the inhibition [22]?
Answer: 48%

Question: What about the inhibition [23] of the same molecule?
Answer: 38%

Question: And the inhibition [24]?
Answer: 78%

Question: And the Activity [25]?
Answer: Active

Question: What does the source list for O=C(N[C@@H](COCc1ccccc1)C(=O)O)OCc1ccccc1?
Answer: inhibition [1]: 59%; Activity [2]: 0.5; Activity [3]: 0.48

Question: For O=C1CC[C@@H](C(=O)O)N1 [PIDOLIC ACID], which inhibition [1] is on record?
Answer: 67%

Question: What about the Activity [2] of the same molecule?
Answer: 0.75

Question: What about the Activity [3] of the same molecule?
Answer: 0.69

Question: Which results are given for Cc1ccccc1CN1C(=O)CC[C@H]1C(=O)O?
Answer: inhibition [1]: 46%; Activity [2]: 0.89; Activity [3]: 0.92

Question: What does the source list for COc1ccccc1CN1C(=O)CC[C@H]1C(=O)O?
Answer: inhibition [1]: 49%; Activity [2]: 0.64; Activity [3]: 0.61

Question: Which inhibition [1] does the source give for O=C(N[C@H](CO)C(=O)O)OCc1ccccc1 here?
Answer: 46%

Question: What about the Activity [2] of the same molecule?
Answer: 0.49

Question: And the Activity [3]?
Answer: 0.36

Question: With COC(=O)[C@@H]1CCCN1C(=O)Cc1ccc(OC)cc1 as the molecule, how does the inhibition [1] read?
Answer: 52%

Question: What about the Activity [2] of the same molecule?
Answer: 0.86

Question: And the Activity [3]?
Answer: 0.81

Question: O=C(O)[C@@H]1CCCN1C(=O)/C=C/c1ccccc1 was tested. Which inhibition [1] did it give?
Answer: 58%

Question: And the Activity [2]?
Answer: 0.76

Question: What about the Activity [3] of the same molecule?
Answer: 0.65

Question: CC(C)(C)OC(=O)N[C@@H](CO)C(=O)O was tested. Which inhibition [1] did it give?
Answer: 34%

Question: And the Activity [2]?
Answer: 0.72

Question: And the Activity [3]?
Answer: 0.71

Question: What does the source list for CCOC(=O)[C@@H](NC(=O)OCc1ccccc1)C(O)C#C[Si](C)(C)C (some centres undefined)?
Answer: inhibition [1]: 10%; Activity [2]: 1; Activity [3]: 1.01

Question: For O=C(O)[C@@H]1CCC(=O)N1Cc1ccccc1, which inhibition [1] is on record?
Answer: 44%

Question: And the Activity [2]?
Answer: 0.93

Question: And the Activity [3]?
Answer: 0.86
